Active and inactive are the calls of the source. No cut-off for these calls is given here.
Tests used:
[1] = Cell cycle arrest in mouse 3T3L1 cells assessed as number of cells at G0/G1 phase at 3 uM after 24 hrs by flow cytometry (reference value: 37.6%); format: functional, cell-based; conditions: 3T3-L1
[2] = Downregulation of C/EBP beta mRNA level in mouse 3T3L1 cells at 3 uM after 2 and 24 hrs by RT-PCR analysis; format: functional, cell-based; conditions: 3T3-L1
In short: (§1)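 3T3-L1 preadipocytes in adipogenic cocktail with compound (0.3-3.0 µM; 3 µM for the 2 h and 24 h time course). Total RNA extracted, cDNA made from 1 µg RNA with oligo primer, then PCR: 95 °C 10 min, 35 cycles of 95 °C 30 s, annealing 45 s, 72 °C 1 min, final 72 °C 10 min. Normalized to actin; n = 3.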

[3] = Downregulation of ACC level in mouse 3T3L1 cells after 6 days by western blot analysis; format: functional, cell-based; conditions: 3T3-L1
In short: (§2)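 3T3-L1 preadipocytes incubated in adipogenic cocktail with or without compound (0.3, 1.0, 3.0 µM) for the stated periods. Protein levels measured by Western blot (RIPA lysis, PVDF, BSA block, primary 16 h at 4 °C, HRP secondary), normalized to GAPDH/Tubulin and expressed relative to controls; n = 3.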

[4] = Downregulation of SCD-1 level in mouse 3T3L1 cells after 6 days by western blot analysis; format: functional, cell-based; conditions: 3T3-L1; in short: as §2
[5] = Upregulation of LKB1 expression in mouse 3T3L1 cells at 3 uM after 2 and 24 hrs by western blot analysis; format: functional, cell-based; conditions: 3T3-L1
In short: (§3)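 During 3T3-L1 differentiation with adipogenic cocktail, cells were treated with 3 µM compound for 10 min, 2 h or 24 h. Lysates in RIPA with protease/phosphatase inhibitors were run on SDS-PAGE and Western blotted. Proteins were normalized to GAPDH and expressed relative to the 10 min DMSO group, which was set at 100%; n = 3 independent experiments.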

[6] = Cell cycle arrest in mouse 3T3L1 cells assessed as number of cells at G0/G1 phase at 0.3 uM after 24 hrs by flow cytometry (reference value: 37.6%); format: functional, cell-based; conditions: 3T3-L1
[7] = Downregulation of SREBP-1c level in mouse 3T3L1 cells at 0.3 to 3 uM after 3 days by western blot analysis; format: functional, cell-based; conditions: 3T3-L1; in short: as §2
[8] = Downregulation of FAS level in mouse 3T3L1 cells after 6 days by western blot analysis; format: functional, cell-based; conditions: 3T3-L1; in short: as §2
[9] = Cell cycle arrest in mouse 3T3L1 cells assessed as number of cells at S phase at 3 uM after 24 hrs by flow cytometry (reference value: 18.1%); format: functional, cell-based; conditions: 3T3-L1
[10] = target: T1, Serine/threonine-protein kinase STK11 (Mus musculus) (UniProt Q9WTK7); test: Activation of LKB1-mediated AMPK in mouse 3T3L1 cells assessed as increase in phophorylated AMPK alpha at Thr 172 residue level at 3 uM by western blot analysis; format: cell-based; conditions: 3T3-L1, TDE = time-dependent effect
T1 sequence (whole entry): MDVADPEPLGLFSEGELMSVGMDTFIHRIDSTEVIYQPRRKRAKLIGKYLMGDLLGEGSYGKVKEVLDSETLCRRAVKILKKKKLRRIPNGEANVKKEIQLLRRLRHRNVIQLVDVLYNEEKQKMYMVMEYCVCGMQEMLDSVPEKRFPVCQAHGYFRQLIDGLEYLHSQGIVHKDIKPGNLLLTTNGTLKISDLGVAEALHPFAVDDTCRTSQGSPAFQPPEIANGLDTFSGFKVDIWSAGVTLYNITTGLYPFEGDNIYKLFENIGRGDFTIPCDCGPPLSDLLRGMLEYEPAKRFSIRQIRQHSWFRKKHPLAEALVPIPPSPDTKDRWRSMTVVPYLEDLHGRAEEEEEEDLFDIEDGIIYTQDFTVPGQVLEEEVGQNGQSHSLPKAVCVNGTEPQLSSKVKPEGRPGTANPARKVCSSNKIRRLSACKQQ
In short: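 3T3-L1 preadipocytes held in adipogenic cocktail with or without compound at 3 µM, time course (10 min, 2 h, 24 h) during differentiation. Lysis in RIPA with protease/phosphatase inhibitors, SDS-PAGE, PVDF, BSA block, primary antibody 16 h at 4 °C, HRP secondary. Bands normalized to GAPDH, with the 10 min DMSO group set as 100%; n = 3.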

[11] = Cell cycle arrest in mouse 3T3L1 cells assessed as number of cells at S phase at 1 uM after 24 hrs by flow cytometry (reference value: 18.1%); format: functional, cell-based; conditions: 3T3-L1
[12] = Downregulation of C/EBP beta mRNA level in mouse 3T3L1 cells at 0.3 to 3 uM after 24 hrs by RT-PCR analysis; format: functional, cell-based; conditions: 3T3-L1; in short: as §1
3T3-L1 [13] = test: Induction of apoptosis in mouse 3T3L1 cells assessed as late apoptotic cells at 0.3 uM after 24 hrs by annexin-V-FITC and PI staining based flow cytometry (reference value: 0.03%); format: functional
[14] = Downregulation of PPAR-gamma mRNA level in mouse 3T3L1 cells at 3 uM after 24 hrs by RT-PCR analysis; format: functional, cell-based; conditions: 3T3-L1; in short: as §1
[15] = target: T1, Serine/threonine-protein kinase STK11 (Mus musculus); test: Activation of LKB1-mediated ACC in mouse 3T3L1 cells assessed as increase in phophorylated ACC level at 3 uM after 3 days by western blot analysis; format: cell-based; conditions: 3T3-L1
[16] = Decrease in triglyceride level in mouse 3T3L1 cells at 1 uM measured during 6 to 9 days by oil red O staining based microscopic analysis; format: functional, cell-based; conditions: 3T3-L1
In short: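 3T3-L1 cells given 1 µM compound during day 0-3, 0-6, 0-9, 3-6, 3-9 or 6-9 of differentiation. On Day 9, intracellular lipid measured by TG assay (Triton lysate, GPO-POD kit, per protein) and by Oil Red O staining with microscopy; n = 3.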

3T3-L1 [17] = test: Inhibition of adipogenesis in mouse 3T3L1 cells assessed as reduction in mature adipocytes number at 1 uM measured during 0 to 3,0 to 6,0 to 9, 3 to 6, 3 to 9 and 6 to 9 days by oil red O staining based microscopic analysis; format: functional, cell-based
In short: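 Differentiation was induced two days post-confluence (day 0) with IBMX/dexamethasone/insulin for 3 days, then insulin medium. Compound at 1 µM was present during days 0-3, 0-6, 0-9, 3-6, 3-9 or 6-9. On day 9, cells were fixed in 4% formaldehyde, stained with Oil Red O for 30 min, and imaged by microscopy. A TG assay was also run; DMSO vehicle served as control.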

3T3-L1 [18] = test: Induction of apoptosis in mouse 3T3L1 cells assessed as early apoptotic cells at 1 uM after 24 hrs by annexin-V-FITC and PI staining based flow cytometry (reference value: 0.56%); format: functional
HepG2 = test: Decrease in triglyceride level in human HepG2 cells at 1 uM after 24 hrs by GPO-POD assay in presence of 0.5 mM oleic acid sodium; format: functional
In short: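 HepG-2 cells seeded, then after 24 h exposed to 0.5 mM oleic acid sodium plus compound (1 µM; dose series up to 10 µM) for 24 h, DMSO vehicle. Cells lysed in 0.2% Triton X-100 for 1 h, sonicated, centrifuged. Triglyceride measured by GPO-POD kit and cholesterol by kit, both normalized to BCA protein; n = 3.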

[19] = Downregulation of PPAR-gamma level in mouse 3T3L1 cells at 0.3 to 3 uM after 3 days by western blot analysis; format: functional, cell-based; conditions: 3T3-L1; in short: as §2
[20] = Upregulation of LKB1 expression in mouse 3T3L1 cells at 3 uM after 10 mins by western blot analysis; format: functional, cell-based; conditions: 3T3-L1; in short: as §3

Q: Which results are given for `O=Cc1c(-c2nc(NCCN3CCCC3)c3ccccc3n2)[nH]c2ccccc12`?
A: Activity [1]: 33.5%; inhibition [2]: Active; inhibition [3]: Dose-dependent effect; inhibition [4]: Dose-dependent effect; Activity [5]: Active; Activity [6]: 51.8%; inhibition [7]: Active; inhibition [8]: Dose-dependent effect; Activity [9]: 3.3%; Activity [10]: tde; Activity [11]: 5.2%; inhibition [12]: Active; Activity (3T3-L1 [13]): 0.47%; inhibition [14]: Active; Activity [15]: Active; inhibition [16]: 60%; inhibition (3T3-L1 [17]): Active; Activity (3T3-L1 [18]): 0.84%; inhibition (INH) (HepG2): 70%; inhibition [19]: Active; Activity [20]: Active

Reference: ChEMBL document CHEMBL3734704, “Synthesis and Biological Evaluation of Novel Bouchardatine Derivatives as Potential Adipogenesis/Lipogenesis Inhibitors for Antiobesity Treatment” (J Med Chem, 2015)
